The source made the active and inactive calls. The rule behind the calls is not given here.
Key:
[1] = Antiproliferative activity against human K562 cells after 48 hrs by MTT assay; format: functional, cell-based; conditions: K562, 48 h
Summary of the method: (§1)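 Cells kept in RPMI-1640 with 10% heat-inactivated FBS, 37°C, 5% CO2. 10^4 cells/well seeded, compounds (dissolved in DMSO or PBS, diluted in medium) added after 4 h at final 200, 150, 100, 50 and 10 μM for 48 h. MTT then 4 h, formazan dissolved in DMSO, OD 570 nm. Growth inhibition vs medium control; IC50 from inhibition ratios; three independent experiments in triplicate.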

[2] = Antiproliferative activity against human MCF7 cells after 48 hrs by MTT assay; format: functional, cell-based; conditions: MCF7, 48 h; summary of the method: as §1
[3] = Antiproliferative activity against human HeLa cells after 48 hrs by MTT assay; format: functional, cell-based; summary of the method: as §1
[4] = Anti-metastatic activity against H22 cells xenografted in Balb/c mouse assessed as inhibition of metastasized nodes on lung surface at 10 mg/kg/day, ig administered 6 days per week for two consecutive weeks measured on day 13 post dose by microscopic method relative to control; format: functional; conditions: po
Summary of the method: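 BALB/c mice (18~22 g, both sexes) injected via tail vein with 6 × 10^6 H22 ascites cells. After 24 h, randomized into groups of 10. Compounds given intragastrically at 10 mg/kg in 0.5% CMC-Na (2 mg/ml), vehicle to controls. Lung-surface metastatic nodes counted under microscope; inhibition rate from mean node counts vs vehicle group.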

[5] = Anti-metastatic activity against H22 cells xenografted in Balb/c mouse assessed as lung weight at 10 mg/kg/day, ig administered 6 days per week for two consecutive weeks measured on day 12 post last dose (reference value: 0.287 +/- 0.117 g); format: functional
[6] = test system: Mus musculus; assay: Toxicity in Balb/c mouse xenografted with […] cells assessed as mouse survival at 10 mg/kg/day, ig administered 6 days per week for two consecutive weeks; format: organism-based; conditions: in vivo, po, 144 h
Summary of the method: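 H22 hepatocarcinoma ascites from BALB/c donor mice was diluted 1:4 in saline (3 × 10^7 cells/ml), and 0.2 mL (6 × 10^6 cells) was injected via tail vein into BALB/c mice weighing 18~22 g. After 24 h, mice were weighed and randomised into 7 groups of 10, half of each sex. Compound was given intragastrically at 2 mg/ml in 0.5% CMC-Na, with vehicle controls. Surviving animals were counted against the original number per group.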

[7] = test system: Mus musculus; assay: Toxicity in Balb/c mouse xenografted with […] cells assessed as body weight at 10 mg/kg/day, ig administered 6 days per week for two consecutive weeks (reference value: 20.17 +/- 3.66 g); format: organism-based; conditions: in vivo, po, 144 h
[8] = target: DNA topoisomerase 2-alpha (Homo sapiens) (UniProt P11388); assay: Inhibition of human topoisomerase-2 alpha-mediated kinetoplast DNA decatenation at 3.15 to 200 uM after 15 mins by ethidium bromide staining based agarose gel electrophoresis relative to etoposide
Summary of the method: (§2)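 Human topo IIα (0.5 units) with 20 µg/mL kDNA in 50 mM Tris-HCl pH 8.0, 0.5 mM DTT, 10 mM MgCl2, 2 mM ATP. Compounds at 3.15, 12.5, 50 and 200 µM, 15 min at 37°C; stopped with SDS/glycerol. Products run on 1% agarose, 50 V, 50 min, ethidium bromide-stained, viewed under UV. Controls without enzyme and without inhibitor; etoposide reference.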

[9] = target: DNA topoisomerase 2-alpha (Homo sapiens) (UniProt P11388); assay: Inhibition of human topoisomerase-2 alpha-mediated kinetoplast DNA decatenation at 3.15 to 200 uM after 15 mins by ethidium bromide staining based agarose gel electrophoresis; summary of the method: as §2
[10] = target: DNA topoisomerase 2-alpha (Homo sapiens) (UniProt P11388); assay: Inhibition of human topoisomerase-2 alpha-mediated kinetoplast DNA decatenation after 15 mins by ethidium bromide staining based agarose gel electrophoresis; summary of the method: as §2
[11] = Antiproliferative activity against human NCI60 cells after 48 hrs by SRB assay; format: functional, cell-based; conditions: NCI60, 48 h

DNA topoisomerase 2-alpha (Homo sapiens), sequence (P11388 whole entry): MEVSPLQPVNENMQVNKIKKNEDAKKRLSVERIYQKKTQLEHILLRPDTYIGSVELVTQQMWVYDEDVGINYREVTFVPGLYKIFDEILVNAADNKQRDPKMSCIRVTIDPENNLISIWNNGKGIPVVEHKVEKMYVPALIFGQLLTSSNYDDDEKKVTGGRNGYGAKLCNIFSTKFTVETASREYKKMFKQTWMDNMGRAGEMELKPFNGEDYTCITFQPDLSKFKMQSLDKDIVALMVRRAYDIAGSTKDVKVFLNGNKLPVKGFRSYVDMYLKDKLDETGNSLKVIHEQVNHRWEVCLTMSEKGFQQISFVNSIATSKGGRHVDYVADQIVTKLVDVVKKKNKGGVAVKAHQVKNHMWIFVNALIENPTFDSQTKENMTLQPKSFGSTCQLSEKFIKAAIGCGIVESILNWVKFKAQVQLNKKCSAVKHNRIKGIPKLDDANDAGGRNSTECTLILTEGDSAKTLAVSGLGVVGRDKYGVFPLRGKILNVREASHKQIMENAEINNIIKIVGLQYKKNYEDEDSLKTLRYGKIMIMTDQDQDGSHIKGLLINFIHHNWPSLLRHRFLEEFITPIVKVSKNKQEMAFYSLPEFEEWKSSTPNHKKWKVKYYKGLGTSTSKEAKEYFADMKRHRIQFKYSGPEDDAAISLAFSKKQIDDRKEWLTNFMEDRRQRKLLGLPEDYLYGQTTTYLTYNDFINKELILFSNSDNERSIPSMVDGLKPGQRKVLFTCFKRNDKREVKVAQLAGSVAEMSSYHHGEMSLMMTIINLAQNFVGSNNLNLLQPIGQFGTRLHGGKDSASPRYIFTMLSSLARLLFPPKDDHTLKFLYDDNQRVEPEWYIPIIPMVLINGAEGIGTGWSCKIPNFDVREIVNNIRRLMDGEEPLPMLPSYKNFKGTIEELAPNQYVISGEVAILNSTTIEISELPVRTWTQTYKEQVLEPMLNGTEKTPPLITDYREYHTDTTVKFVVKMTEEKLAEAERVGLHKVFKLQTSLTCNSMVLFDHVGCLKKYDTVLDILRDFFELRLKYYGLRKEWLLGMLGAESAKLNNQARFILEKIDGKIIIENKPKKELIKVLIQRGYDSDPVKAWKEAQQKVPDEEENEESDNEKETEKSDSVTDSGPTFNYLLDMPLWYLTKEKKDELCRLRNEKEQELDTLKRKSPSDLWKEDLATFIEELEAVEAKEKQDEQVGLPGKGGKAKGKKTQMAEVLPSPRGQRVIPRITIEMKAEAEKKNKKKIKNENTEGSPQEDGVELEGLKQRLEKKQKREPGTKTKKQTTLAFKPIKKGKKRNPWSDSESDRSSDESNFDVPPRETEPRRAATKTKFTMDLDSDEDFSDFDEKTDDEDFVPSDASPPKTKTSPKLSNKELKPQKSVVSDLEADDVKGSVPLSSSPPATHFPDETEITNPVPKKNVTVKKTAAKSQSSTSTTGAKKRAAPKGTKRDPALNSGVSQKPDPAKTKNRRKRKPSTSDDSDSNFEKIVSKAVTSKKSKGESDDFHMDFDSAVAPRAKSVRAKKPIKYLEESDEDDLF

| Compound | IC50 [1] [µM] | IC50 [2] [µM] | IC50 [3] [µM] | further results |
| --- | --- | --- | --- | --- |
| C[C@H](NC(=O)c1ccc(Oc2nc3ccccc3nc2NC(C)(C)C)cc1)C(=O)O | 26.4 | 29.4 | 23.4 | – |
| CC[C@@H](C)[C@H](NC(=O)c1ccc(Oc2nc3ccccc3nc2NC(C)(C)C)cc1)C(=O)OC | 38.7 | 33.4 | 31.9 | – |
| CCCCCCCCCCCCNc1nc2ccccc2nc1Oc1ccc(C(=O)N[C@@H](C)C(=O)OC)cc1 | 26.7 | 33.8 | 28.5 | – |
| CCCCCCCCCCCCNc1nc2ccccc2nc1Oc1ccc(C(=O)N[C@H](C(=O)O)[C@H](C)CC)cc1 | 21.5 | 30.4 | 35.5 | – |
| COC(=O)[C@H](C)NC(=O)c1ccc(Oc2nc3ccccc3nc2NC(C)(C)C)cc1 | 42.2 | 38.4 | 55.2 | – |
| Cc1nc2ccccc2nc1Oc1ccc(C(=O)N[C@@H](CC(C)C)C(=O)O)cc1 | 19.5 | 14.7 | 17.3 | inhibition in vivo at 10 mg/kg/day [4]: 11%; Activity [5]: 0.238 g; Activity [6]: Non-Toxic; Activity [7]: 22.46 g |
| CCCCCCCCCCCCNc1nc2ccccc2nc1Oc1ccc(C(=O)N[C@@H](Cc2ccccc2)C(=O)O)cc1 | 7.37 | 6.79 | 9.19 | inhibition in vivo at 10 mg/kg/day [4]: 33.7%; fold change (FC) [8]: 4; Activity [5]: 0.197 g; Activity [7]: 20.85 g; inhibition [9]: Active |
| CC(C)C[C@H](NC(=O)c1ccc(Oc2nc3ccccc3nc2NC(C)(C)C)cc1)C(=O)O | 42.3 | 40.3 | 39.2 | – |
| CC[C@@H](C)[C@H](NC(=O)c1ccc(Oc2nc3ccccc3nc2C)cc1)C(=O)OC | 38.3 | 36.1 | > 50 | – |
| COC(=O)CNC(=O)c1ccc(Oc2nc3ccccc3nc2NC(C)(C)C)cc1 | > 50 | > 50 | > 50 | – |
| COC(=O)[C@H](CC(C)C)NC(=O)c1ccc(Oc2nc3cc(Cl)ccc3nc2C)cc1 | 22 | 19.1 | 18.6 | – |
| COC(=O)[C@H](CC(C)C)NC(=O)c1ccc(Oc2nc3ccccc3nc2C)cc1 | 22.6 | 25.5 | 21.6 | – |
| CC(C)(C)Nc1nc2ccccc2nc1Oc1ccc(C(=O)NCC(=O)O)cc1 | > 50 | > 50 | > 50 | – |
| CCCCCCCCCCCCNc1nc2ccccc2nc1Oc1ccc(C(=O)N[C@@H](C)C(=O)O)cc1 | 3.28 | 4.11 | 6.24 | inhibition in vivo at 10 mg/kg/day [4]: 42.5%; inhibition [10]: Dose-dependent effect; Activity [5]: 0.23 g; Activity [7]: 24.62 g |
| Cc1nc2cc(Cl)ccc2nc1Oc1ccc(C(=O)N[C@@H](CC(C)C)C(=O)O)cc1 | 21.3 | 17.4 | 25 | – |
| Cc1nc2ccccc2nc1Oc1ccc(C(=O)N[C@@H](C)C(=O)O)cc1 | 28.1 | 25.6 | 22.3 | – |
| CC(C)(C)Nc1nc2ccccc2nc1Oc1ccc(C(=O)N[C@@H](Cc2ccccc2)C(=O)O)cc1 | 15.2 | 25.3 | 20.5 | – |

| Compound | IC50 [1] [µM] | IC50 [2] [µM] | IC50 [3] [µM] | further results |
| --- | --- | --- | --- | --- |
| COC(=O)[C@H](Cc1ccccc1)NC(=O)c1ccc(Oc2nc3cc(Cl)ccc3nc2C)cc1 | 27.5 | 25.5 | 28.8 | – |
| COC(=O)[C@H](CC(C)C)NC(=O)c1ccc(Oc2nc3ccc(Cl)cc3nc2C)cc1 | 32.6 | 22.8 | 37.6 | – |
| Cc1nc2cc(Cl)ccc2nc1Oc1ccc(C(=O)N[C@@H](C)C(=O)O)cc1 | 20.9 | 19.4 | 30 | – |
| CCCCCCCCCCCCNc1nc2ccccc2nc1Oc1ccc(C(=O)N[C@H](C(=O)OC)[C@H](C)CC)cc1 | 30.8 | 43.3 | 40.3 | – |
| CCCCCCCCCCCCNc1nc2ccccc2nc1Oc1ccc(C(=O)N[C@@H](Cc2ccccc2)C(=O)OC)cc1 | 30.5 | 33.4 | 34.4 | – |
| COC(=O)[C@H](CC(C)C)NC(=O)c1ccc(Oc2nc3ccccc3nc2NC(C)(C)C)cc1 | > 50 | > 50 | > 50 | – |
| COc1cc([C@@H]2c3cc4c(cc3[C@@H](O[C@@H]3O[C@@H]5CO[C@@H](C)O[C@H]5[C@H](O)[C@H]3O)[C@H]3COC(=O)[C@H]23)OCO4)cc(OC)c1O | – | – | – | inhibition [9]: Active |
| C[C@@H](Oc1ccc(Oc2cnc3ccc(Cl)cc3n2)cc1)C(=O)O [R(+)XK469] | – | – | – | IC50 [11]: 70 µM |
| Cc1nc2ccc(Cl)cc2nc1Oc1ccc(C(=O)N[C@@H](Cc2ccccc2)C(=O)O)cc1 | 21.5 | 20.2 | 20.2 | – |
| COc1cccc2c1C(=O)c1c(O)c3c(c(O)c1C2=O)C[C@@](O)(C(=O)CO)C[C@@H]3O[C@H]1C[C@H](N)[C@H](O)[C@H](C)O1 [DOXORUBICIN] | 13.5 | – | 11.5 | inhibition in vivo at 10 mg/kg/day [4]: 59.9%; Activity [5]: 0.217 g; Activity [7]: 23.32 g |
| CC[C@@H](C)[C@H](NC(=O)c1ccc(Oc2nc3ccccc3nc2C)cc1)C(=O)O | 30.5 | 35.7 | 33.2 | – |
| COC(=O)[C@H](C)NC(=O)c1ccc(Oc2nc3ccccc3nc2C)cc1 | 45.5 | 38.4 | 32.2 | – |
| COC(=O)[C@H](Cc1ccccc1)NC(=O)c1ccc(Oc2nc3ccccc3nc2NC(C)(C)C)cc1 | 10.3 | > 50 | > 50 | – |
| Cc1nc2ccc(Cl)cc2nc1Oc1ccc(C(=O)N[C@@H](CC(C)C)C(=O)O)cc1 | 14.5 | 15.1 | 16.4 | inhibition in vivo at 10 mg/kg/day [4]: 14.8%; Activity [5]: 0.254 g; Activity [6]: Non-Toxic; Activity [7]: 23.25 g |
| COC(=O)[C@H](C)NC(=O)c1ccc(Oc2nc3ccc(Cl)cc3nc2C)cc1 | 26 | 33.8 | 42.5 | – |
| CC[C@@H](C)[C@H](NC(=O)c1ccc(Oc2nc3ccccc3nc2NC(C)(C)C)cc1)C(=O)O | 18.3 | 11.3 | 13.4 | inhibition in vivo at 10 mg/kg/day [4]: 27.6%; Activity [5]: 0.211 g; Activity [6]: Non-Toxic; Activity [7]: 21.84 g |
